Lmaj promast – Leishmania major promastigote growth inhibition; Leishmania major promastigotes, resazurin fluorescence viability; inhibition, % at 10 µM; hit rate 9% among 200,000; in the data active means inhibition above about 50%;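 further: promastigotes grown with compound for 44 hours at 28 °C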
WT yeast gro inh – growth inhibition of WT yeast, mitochondrial fusion screen; mitochondrial fusion phenotypic screen, WT strain; inhibition, % at 10 µM; hit rate 2.1% among 190,000; AID 1362; in the data active means inhibition above about 58%; tested in S. cerevisiae
PMI activator – activators of human phosphomannose isomerase; hit rate 0.005% among 190,000; P34949; purified human PMI, coupled resazurin fluorescence, 20 min; hits give high values; 1 = vehicle control, 0 substrate-free wells; AID 1214; activation factor at 20 µM;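 active means activation factor of 2 or more at 20 µM, relative to plate controls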
Target sequence (P34949 whole entry, looked up): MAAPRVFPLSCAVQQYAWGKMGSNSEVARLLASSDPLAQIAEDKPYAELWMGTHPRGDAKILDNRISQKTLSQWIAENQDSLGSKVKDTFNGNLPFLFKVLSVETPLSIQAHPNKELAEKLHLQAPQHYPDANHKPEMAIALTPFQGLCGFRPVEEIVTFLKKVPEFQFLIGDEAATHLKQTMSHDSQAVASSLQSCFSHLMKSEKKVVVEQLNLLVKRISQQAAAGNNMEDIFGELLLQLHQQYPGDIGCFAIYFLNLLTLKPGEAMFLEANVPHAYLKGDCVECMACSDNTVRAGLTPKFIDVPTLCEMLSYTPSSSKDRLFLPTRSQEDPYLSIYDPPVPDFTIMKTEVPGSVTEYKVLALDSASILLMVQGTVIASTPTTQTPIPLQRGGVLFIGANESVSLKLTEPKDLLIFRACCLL
PMI act satM6P – PMI (human) activation, high substrate | P34949 | coupled PMI enzyme assay, resazurin fluorescence, 20 min; hits give high values; 1 = untreated enzyme, 0 = substrate-free blank | activation factor at 20 µM | hit rate 0.34% among 190,000 | AID 1216;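 active means activation factor of 2 or more at 20 µM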
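Material: human phosphomannose isomerase with PGI, G6PDH, diaphorase coupling enzymes / Reagent: Man-6-P substrate 1.0 mM / Dosing: single compound dose of 20 µM, 1% DMSO final / Incubation: enzyme reaction with compound 20 min at room temperature / Signal: resorufin fluorescence (Ex 544/Em 590 nm) from resazurin via diaphorase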
Diaphorase act – counter-screen for diaphorase-based assays: diaphorase activators and chemical reducers; Diaphorase/resazurin coupled assay, resorufin fluorescence, 16 min; hits give high values; 1 = vehicle wells, 0 = NADH-free wells; activation factor at 20 µM; hit rate 0.005% among 190,000; AID 1229;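 active means diaphorase activity raised at least twofold by the compound at 20 µM; inactive means activation factor below 2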
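Material: purified diaphorase enzyme from Clostridium kluyveri / Medium: HEPES pH 7.4 buffer with MgCl2 and Tween 20 / Schedule: enzyme reaction of 16 min at room temperature / Measured by: resorufin fluorescence, excitation 544 nm, emission 590 nm / Evaluation: rise in resorufin formation, marking diaphorase activation or chemical reduction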
* marks the source's active call; other numbers are inactive results; . = not tested or not shown. Sampled rows, rich in hits. Any-hit rate of the full collection: about 10%.

SMILES	Lmaj promast	WT yeast gro inh	PMI activator	PMI act satM6P	Diaphorase act
Oc1cccc(/C=N/Nc2cc(N3CCOCC3)nc(N3CCOCC3)n2)c1	61.5*	-5.3	0.2	0.4	0.6
COc1cccc(CN2CCN(Cc3cccc4c3OCO4)CC2CCO)c1 (stereo not drawn)	8.4	4.0	1.1	1	0.9
CC(=O)OCC1CCCC2=C(C)C(=O)CCC21COC(C)=O (stereo not drawn)	-0.1	-4.1	1	1	1
O=C(CSc1nc(O)cc(=O)n1-c1ccccc1)Nc1ccc(Br)cn1	4.1	-3.8	1	1	0.8
COc1ccccc1N(CC(=O)Nc1ccccc1C)S(C)(=O)=O	-2.5	2.1	1.1	1.1	1
COC(=O)CCC(=O)COc1ccccc1C#N	-1.6	8.9	1	0.9	0.9
Cc1cccc(C(=O)O/N=C/c2c(N3CCOCC3)n(C)c3ccccc23)c1	98.9*	-5.0	0.9	0.9	0.8
COc1ccc(CCNC(=O)c2ccc(CNS(=O)(=O)c3ccccc3)cc2)cc1OC	69.8*	-6.3	1	1	1
COc1ccc2nc(NC(=O)C3CCN(S(=O)(=O)c4cccnc4)CC3)sc2c1	54.3*	2.0	1.1	1	0.9
CCCOC(=O)c1cccc(NC(=O)c2cccnc2)c1	1.5	-10.7	1.1	1	0.9
N#CC1=C(N)OC2=C(CC/C2=C\c2ccc(F)cc2)C1c1ccc(F)cc1 (stereo not drawn)	100.5*	-34.6	0.9	0.7	0.9
CCN(CC)C(=O)C1CCCN(c2ccccc2[N+](=O)[O-])C1 (stereo not drawn)	-4.2	6.1	0.9	0.9	0.9
CCc1oc2ccccc2c1C(=O)c1cc(Br)c(O)c(Br)c1	-5.2	85.5*	1.1	1	0.8
c1cnc2ccc(C(c3nnnn3C3CCCCC3)N3CCN(C4CCCCC4)CC3)cc2c1 (stereo not drawn)	98.8*	.	.	.	.
O=C(CCl)Nc1nc(-c2ccco2)c(-c2ccco2)s1	69.0*	11.0	1.2	1.1	0.3
CCCC(=O)NC(c1ccc(N(C)C)cc1)c1c(O)ccc2ccccc12 (stereo not drawn)	100.3*	0.8	0.8	0.5	0.9
CSc1ccccc1NC(=O)c1ccccc1N(Cc1ccccc1)S(C)(=O)=O	5.9	10.4	0.9	0.9	0.9
CCOC(=O)C1(Cc2ccc(Cl)cc2)CCN(C(=O)c2sc(C)nc2C)CC1	10.3	8.7	1	1	0.8
COc1ccc(O)c(C(=O)CC(=O)c2ccccc2C)c1	92.0*	37.1	1.1	1.2	1.1
Cc1cc(C)c(S(=O)(=O)NCCC2CCCN2C)c(C)c1 (stereo not drawn)	97.0*	-2.9	0.9	1	0.9
CC(C)C(C(=O)NCc1ccco1)N(C(=O)CNS(=O)(=O)c1ccc(Cl)cc1)C1CCCC1 (stereo not drawn)	89.0*	-36.7	1	1.1	0.9
CN1CCN(C(=S)c2cn(CCOc3ccccc3)c3ccccc23)CC1	23.9	19.3	1.1	1	1
CNc1ccccc(-c2ccc3ccccc3n2)c1=O	11.0	-4.2	1.1	0.8	0.6
CCc1nc(N=Nc2c(O)[nH]c3ccccc23)c2c3c(sc2n1)CCC3	82.5*	-5.5	1.1	1.1	0.9
Cc1ccc2c(CN3CCCc4ccccc43)cc(=O)oc2c1C	49.4	40.9	1.8	2.3*	1
SMILES	Lmaj promast	WT yeast gro inh	PMI activator	PMI act satM6P	Diaphorase act
Oc1ccc(Cl)cc1-c1cc(-c2cccc(Br)c2)n[nH]1	99.2*	81.6*	0.9	1	0.9
CC(C)c1ccc(C2CC(c3ccc(Br)cc3)=NN2C(N)=S)cc1 (stereo not drawn)	37.8	65.3*	0.9	1	0.8
NC(=O)c1nsc(C(=O)N(CC(=O)NC2CCCC2)Cc2ccc3c(c2)OCO3)c1N	-8.1	-1.4	1	1	0.9
Cc1cc(C)c2cc(CN(CCN3CCCC3)C(=O)Nc3ccc(F)cc3)c(=O)[nH]c2c1	43.6	12.1	1	0.9	0.9
CCCCNCCCOc1cc(Cl)ccc1Cl	98.1*	25.9	1.1	1	1.1
COc1cc(CN2CC(C)OC(C)C2)cc(OC)c1 (stereo not drawn)	-3.8	.	.	.	.
O=C(NCC1(c2ccccc2)CCCC1)c1ccccc1	1.5	6.3	0.9	1	0.9
CCCc1ccc(Oc2cn[nH]c2-c2ccc(O)cc2O)cc1	95.0*	94.8	0.9	0.9	0.7
